According to PMC3258117 (Journal of Medicinal Chemistry, 2011):
Where two headings read alike, the source gives them in different places.

How the values were obtained:
[1] = test system: T. cruzi Tulahuen C4 amastigotes; assay: In vitro growth inhibition of T. cruzi amastigotes in infected L6 myoblasts; format: cell-based, Trypanosoma cruzi; conditions: for fold increase of T. cruzi IC50 compared to the nitro-containing analog: non-nitro triazoles 19 and 31 versus 17 and 29; for activity designation against T. cruzi: classes by IC50 criteria of b15
[2] = test system: T.b. rhodesiense STIB 900 trypomastigotes; assay: In vitro growth inhibition of T. b. rhodesiense bloodstream form trypomastigotes; format: cell-based, Trypanosoma brucei rhodesiense; conditions: for activity designation against T.b. rhodesiense: classes by IC50 criteria of b15
[3] = Reduction potential by cyclic voltammetry; format: physicochemical; conditions: cyclic voltammetry relative to Ag/AgCl
How it was run: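 Half-wave reduction potentials (E1/2) measured by cyclic voltammetry against an Ag/AgCl reference electrode, using a carbon mesh working electrode and a Pt wire counter electrode. The supporting electrolyte was 0.1M tetrabutylammonium hexafluorophosphate (TBAPF6).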

[4] = cited from earlier work
[5] = test system: L. donovani MHOM-ET-67/L82 axenic amastigotes; assay: In vitro growth inhibition of axenically cultured L. donovani amastigotes; format: cell-based, Leishmania donovani; conditions: SI = IC50 in L6 cells / IC50 in parasites
[6] = 15 mg/kg given i.p. for 30 days; cited from earlier work
T. cruzi = conditions: 2 mg/kg/day for 50 days, mice, acute phase of infection; cited from earlier work
[7] = test system: L6 cells (rat skeletal myoblasts); assay: Cytotoxicity assessment using L6 cells; format: cell-based; conditions: read-out: Cytotox. L6 IC-50
[8] = SI = IC50 in L6 cells / IC50 in parasites

## Cl.Cl.O=[N+]([O-])c1ncn(CCCN2CCN(Cc3ccc(C(F)(F)F)cc3)CC2)n1 [Compound 40, 1-[3-(3-Nitro-1H-1,2,4-triazol-1-yl)propyl]-4-{[4-(trifluoromethyl)phenyl]methyl}piperazine dihydrochloride]
[1]; Table 2, T. cruzi, IC50 in L6 cells / IC50 in parasites
  SI: >562

## Cl.FC(F)(F)c1cc(CNCCCCn2cncn2)cc(C(F)(F)F)c1 [Compound 31, {[3,5-bis(Trifluoromethyl)phenyl]methyl}[4-(1H-1,2,4-triazol-1-yl)butyl]amine hydrochloride]
[1]
  fold increase of T. cruzi IC50 compared to the nitro-containing analog: 730 fold

## Cl.O=[N+]([O-])c1ncn(CCCCNc2ccnc3cc(Cl)ccc23)n1 [Compound 17, 7-Chloro-N-[4-(3-nitro-1H-1,2,4-triazol-1-yl)butyl]quinolin-4-amine hydrochloride]
[2]
  activity designation against T.b. rhodesiense: active
[3]; in CH3CN
  E1/2 reduction potential: -1.18 V

## Cl.Cl.O=[N+]([O-])c1ncn(CCCCN2CCN(Cc3ccc(C(F)(F)F)cc3)CC2)n1 [Compound 41, 1-[4-(3-Nitro-1H-1,2,4-triazol-1-yl)butyl]-4-{[4-(trifluoromethyl)phenyl]methyl}piperazine dihydrochloride]
[3]; in DMSO
  E1/2 reduction potential: -1.04 V

## CC1CS(=O)(=O)CCN1/N=C/c1ccc([N+](=O)[O-])o1 (centres unmarked) [Nifurtimox, 4-(5-nitrofurfurylidenamino)-3-methylthio-morpholine-1,1-dioxide]
[4]
  E1/2 reduction potential: -0.88 V

## Cl.O=[N+]([O-])c1ncn(CCCNc2nc(-c3ccccc3)nc3ccccc23)n1 [Compound 20, N-[3-(3-Nitro-1H-1,2,4-triazol-1-yl)propyl]-2-phenyl-quinazolin-4-amine hydrochloride]
[3]; in DMSO
  E1/2 reduction potential: -1.04 V

## Cl.Cl.O=[N+]([O-])c1nccn1CCCN1CCN(Cc2ccc(C(F)(F)F)cc2)CC1 [Compound 39, 1-[3-(2-Nitro-1H-imidazol-1-yl)propyl]-4-{[4-(trifluoromethyl)phenyl]methyl}piperazine dihydrochloride]
[5]
  L. donovani axen. SI: ∼1

## Cl.O=[N+]([O-])c1ncn(CCCN(Cc2ccc(C(F)(F)F)cc2)Cc2ccc(C(F)(F)F)cc2)n1 [Compound 38, [3-(3-Nitro-1H-1,2,4-triazol-1-yl)propyl]bis({[4-(trifluoromethyl)phenyl]methyl})amine hydrochloride]
[1]
  activity designation against T. cruzi: active
[2]
  activity designation against T.b. rhodesiense: active
[3]; in DMSO
  E1/2 reduction potential: -1.06 V

## Cl.O=[N+]([O-])c1nccn1CCCNc1nc(-c2ccccc2)nc2ccccc12 [Compound 8, N-[3-(2-Nitro-1H-imidazol-1-yl)propyl]-2-phenylquinazolin-4-amine hydrochloride]
[3]; in DMSO
  E1/2 reduction potential: -1.03 V

## Cl.O=[N+]([O-])c1ncn(CCCNCc2ccc(C(F)(F)F)cc2)n1 [Compound 37, [3-(3-Nitro-1H-1,2,4-triazol-1-yl)propyl]({[4-(trifluoromethyl)phenyl]methyl})amine hydrochloride]
[1]
  activity designation against T. cruzi: active

## Cl.O=[N+]([O-])c1ncn(CCCNCc2cc(C(F)(F)F)cc(C(F)(F)F)c2)n1 [Compound 29, {[3,5-bis(Trifluoromethyl)phenyl]methyl}[3-(3-nitro-1H-1,2,4-triazol-1-yl)propyl]amine hydrochloride]
[1]
  activity designation against T. cruzi: active
[3]; in DMSO
  E1/2 reduction potential: -1.07 V

## Cl.O=[N+]([O-])c1nccn1CCCNCc1cc(C(F)(F)F)cc(C(F)(F)F)c1 [Compound 26]
[5]
  L. donovani axen. SI: ∼2

## O=C1C(Cl)=C(NCCCn2cnc([N+](=O)[O-])n2)C(=O)c2ccccc21 [Compound 25, 2-Chloro-3-{[3-(3-nitro-1H-1,2,4-triazol-1-yl)propyl]amino}-1,4-dihydronaphthalene-1,4-dione]
[1]; 3-nitrotriazole versus its 2-nitroimidazole analog
  fold greater effect on T. cruzi growth than 2-nitroimidazole counterpart: 2 fold

## Cl.Clc1ccc2c(NCCCCn3cncn3)ccnc2c1 [Compound 19, 7-Chloro-N-[4-(1H-1,2,4-triazol-1-yl)butyl]quinolin-4-amine]
[5]
  L. donovani axen. SI: ∼1
[1]
  fold increase of T. cruzi IC50 compared to the nitro-containing analog: 658 fold

## Cl.Cl.O=[N+]([O-])c1ncn(CCCN2CCN(c3ccc(C(F)(F)F)cc3)CC2)n1 [Compound 42, 1-[3-(3-Nitro-1H-1,2,4-triazol-1-yl)propyl]-4-[4-(trifluoromethyl)phenyl]piperazine dihydrochloride]
[1]; T. cruzi in vitro
  fold increased antichagasic activity compared to 40 and 41: about 10 fold

## Cl.O=[N+]([O-])c1ncn(CCCNc2c3ccccc3nc3ccccc23)n1 [Compound 1, 9-[(3-nitro-1H-1,2,4-triazolyl)-propylamino]acridine hydrochloride]
[6]
  toxicity in vivo: demonstrated toxicity
T. cruzi
  fraction of cures: 20%
  peripheral parasite levels: rapid and persistent drop

## 6-Methyl-4-N-[3-(2-nitro-1H-1,2,4-triazol-1-yl)propyl]-pyrimidin-2,4-diamine hydrochloride [Compound 22]
[5]
  L. donovani axen. SI: ∼3
[7]
  IC50: > 286 µM
[1]; [8]
  T. cruzi SI: >8
[1]
  activity designation against T. cruzi: moderately active (IC50 = 4.0-60 μM)
[2]; [8]
  T.b.rhodesiense SI: >131

## Cc1cc(NCCCn2ccnc2[N+](=O)[O-])nc(N)n1.Cl [Compound 11, 6-Methyl-4-N-[3-(2-nitro-1H-imidazol-1-yl)propyl]-pyrimidin-2,4-diamine hydrochloride]
[5]
  L. donovani axen. SI: ∼3
